Values after ≈ are worked out from the molar mass of the structure shown.
Molecular target: Topoisomerase IV (Staphylococcus aureus) (UniProt P0C1U9+P0C1S7)
Assay: Inhibition of Staphylococcus aureus DNA topoisomerase 4 assessed as enzyme residual activity at 10 uM using supercoiled pNO1 plasmid DNA as substrate incubated for 30 mins by fluorescence assay relative to control
Assay type: protein-complex assay

Structure (SMILES) | Activity [%]
Cc1[nH]c(C(=O)Nc2nc3ccc(NC(=O)c4ccncc4)cc3s2)c(Cl)c1Cl | 100
CC(=O)Nc1nc2ccc(NC(=O)c3[nH]c(C)c(Cl)c3Cl)cc2s1 | 100

Tested on: Escherichia coli
Assay: Antibacterial activity against efflux pump defective Escherichia coli JW5503 harbouring tolC mutant assessed as minimum inhibitory concentration required for >=90% inhibition of bacterial growth measured after 24 hrs by broth microdilution method
Assay type: functional

Structure (SMILES) | MIC [µM]
Cc1[nH]c(C(=O)Nc2nc3ccc(NC(=O)CCN)cc3s2)c(Cl)c1Cl | 12.5 (≈ 5.15 µg/mL)
CC(=O)Nc1ccc2nc(NC(=O)c3[nH]c(C)c(Cl)c3Cl)sc2c1 | 0.78 (≈ 0.299 µg/mL)
Cc1[nH]c(C(=O)Nc2nc3ccc(NC(=O)c4ccncc4)cc3s2)c(Cl)c1Cl | > 50
Cc1[nH]c(C(=O)Nc2nc3ccc(NC(N)=O)cc3s2)c(Cl)c1Cl | 1.56 (≈ 0.599 µg/mL)
CC(=O)Nc1nc2ccc(NC(=O)c3[nH]c(C)c(Cl)c3Cl)cc2s1 | > 50

Tested on: not listed separately
Assay: Inhibition of Escherichia coli DNA topoisomerase 4 using supercoiled pNO1 plasmid DNA as substrate incubated for 30 mins by fluorescence assay

Structure (SMILES) | IC50 [nM]
Cc1[nH]c(C(=O)Nc2nc3ccc(NC(=O)CCN)cc3s2)c(Cl)c1Cl | 10000
Cc1[nH]c(C(=O)Nc2ccc3nc(NC(=O)C(=O)O)sc3c2)c(Cl)c1Cl | 6400
CC(=O)Nc1ccc2nc(NC(=O)c3[nH]c(C)c(Cl)c3Cl)sc2c1 | 4600
Cc1[nH]c(C(=O)Nc2nc3ccc(NC(=O)C(=O)O)cc3s2)c(Cl)c1Cl | 75
O=C(O)C(=O)Nc1ccc2nc(NC(=O)c3cc(Br)c(Br)[nH]3)[nH]c2c1 | 12000
Cc1[nH]c(C(=O)Nc2nc3ccc(NC(N)=O)cc3s2)c(Cl)c1Cl | 5200

Tested on: Escherichia coli
Assay: Antibacterial activity against Escherichia coli ATCC 25922 assessed as minimum inhibitory concentration required for >=90% inhibition of bacterial growth measured after 24 hrs by broth microdilution method
Assay type: functional
Method in brief: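 Cation-adjusted Mueller Hinton broth culture grown 16-20 h at 37°C with 100 rpm shaking. CLSI broth microdilution at a final inoculum of 5×10^5 CFU/mL, 8 concentrations from […], incubated 24 h at 37°C. A620 read and growth inhibition expressed as % of untreated controls. Ciprofloxacin positive control on every plate; n = 3.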

Structure (SMILES) | MIC [µM]
Cc1[nH]c(C(=O)Nc2nc3ccc(NC(=O)CCN)cc3s2)c(Cl)c1Cl | > 50
CC(=O)Nc1ccc2nc(NC(=O)c3[nH]c(C)c(Cl)c3Cl)sc2c1 | > 50
O=C(O)c1cn(C2CC2)c2cc(N3CCNCC3)c(F)cc2c1=O [CIPROFLOXACIN] | 0.05 (≈ 0.0166 µg/mL)
Cc1[nH]c(C(=O)Nc2nc3ccc(NC(=O)c4ccncc4)cc3s2)c(Cl)c1Cl | > 50
Cc1[nH]c(C(=O)Nc2nc3ccc(NC(N)=O)cc3s2)c(Cl)c1Cl | > 50
CC(=O)Nc1nc2ccc(NC(=O)c3[nH]c(C)c(Cl)c3Cl)cc2s1 | > 50

Tested on: Staphylococcus aureus
Assay: Antibacterial activity against Staphylococcus aureus ATCC 29213 assessed as minimum inhibitory concentration required for >=90% inhibition of bacterial growth measured after 24 hrs by broth microdilution method
Assay type: functional
Method in brief: (§1)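 Strains were grown from cation-adjusted Mueller-Hinton agar slants into cation-adjusted MH broth at 37°C for 16-20 h at 100 rpm. Broth microdilution followed CLSI guidelines, with a final inoculum of 5×10^5 CFU/mL mixed 1:1 with compound in MH broth and incubated for 24 h at 37°C. Growth was read as A620 and expressed as percentage inhibition relative to untreated controls. Each plate included a ciprofloxacin positive control.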

Structure (SMILES) | MIC [µM]
Cc1[nH]c(C(=O)Nc2nc3ccc(NC(=O)CCN)cc3s2)c(Cl)c1Cl | > 50
Cc1[nH]c(C(=O)Nc2ccc3nc(NC(=O)C(=O)O)sc3c2)c(Cl)c1Cl | > 50
CC(=O)Nc1ccc2nc(NC(=O)c3[nH]c(C)c(Cl)c3Cl)sc2c1 | > 50
Cc1[nH]c(C(=O)Nc2nc3ccc(NC(=O)C(=O)O)cc3s2)c(Cl)c1Cl | > 50
O=C(O)C(=O)Nc1ccc2nc(NC(=O)c3cc(Br)c(Br)[nH]3)[nH]c2c1 | > 50
Cc1[nH]c(C(=O)Nc2nc3ccc(NC(=O)c4ccncc4)cc3s2)c(Cl)c1Cl | > 50
Cc1[nH]c(C(=O)Nc2nc3ccc(NC(N)=O)cc3s2)c(Cl)c1Cl | > 50
CC(=O)Nc1nc2ccc(NC(=O)c3[nH]c(C)c(Cl)c3Cl)cc2s1 | > 50

Molecular target: DNA gyrase (Escherichia coli, UniProt P0AES4+P0AES6)
Assay: Inhibition of Escherichia coli DNA gyrase using relaxed pNO1 plasmid DNA as substrate incubated for 30 mins by fluorescence assay
Assay type: protein-complex assay

Structure (SMILES) | IC50 [nM]
Cc1[nH]c(C(=O)Nc2nc3ccc(NC(=O)CCN)cc3s2)c(Cl)c1Cl | 110
Cc1[nH]c(C(=O)Nc2ccc3nc(NC(=O)C(=O)O)sc3c2)c(Cl)c1Cl | 29
CC(=O)Nc1ccc2nc(NC(=O)c3[nH]c(C)c(Cl)c3Cl)sc2c1 | 9.5
O=C(O)C(=O)Nc1ccc2nc(NC(=O)c3cc(Br)c(Br)[nH]3)[nH]c2c1 | 600
Cc1[nH]c(C(=O)Nc2nc3ccc(NC(=O)c4ccncc4)cc3s2)c(Cl)c1Cl | 2500
Cc1[nH]c(C(=O)Nc2nc3ccc(NC(N)=O)cc3s2)c(Cl)c1Cl | 26
CC(=O)Nc1nc2ccc(NC(=O)c3[nH]c(C)c(Cl)c3Cl)cc2s1 | 66

Tested on: Escherichia coli
Assay: Antibacterial activity against outer membrane impaired Escherichia coli JD17464 harboring lpxC mutant assessed as minimum inhibitory concentration required for >=90% inhibition of bacterial growth measured after 24 hrs by broth microdilution method
Assay type: functional

Structure (SMILES) | MIC [µM]
Cc1[nH]c(C(=O)Nc2nc3ccc(NC(=O)CCN)cc3s2)c(Cl)c1Cl | > 50
Cc1[nH]c(C(=O)Nc2ccc3nc(NC(=O)C(=O)O)sc3c2)c(Cl)c1Cl | > 50
CC(=O)Nc1ccc2nc(NC(=O)c3[nH]c(C)c(Cl)c3Cl)sc2c1 | > 50
Cc1[nH]c(C(=O)Nc2nc3ccc(NC(=O)C(=O)O)cc3s2)c(Cl)c1Cl | > 50
O=C(O)C(=O)Nc1ccc2nc(NC(=O)c3cc(Br)c(Br)[nH]3)[nH]c2c1 | > 50
Cc1[nH]c(C(=O)Nc2nc3ccc(NC(=O)c4ccncc4)cc3s2)c(Cl)c1Cl | > 50
Cc1[nH]c(C(=O)Nc2nc3ccc(NC(N)=O)cc3s2)c(Cl)c1Cl | > 50
CC(=O)Nc1nc2ccc(NC(=O)c3[nH]c(C)c(Cl)c3Cl)cc2s1 | > 50

Tested on: Enterococcus faecalis
Assay: Antibacterial activity against Enterococcus faecalis ATCC 29212 assessed as minimum inhibitory concentration required for >=90% inhibition of bacterial growth after 24 hrs by broth microdilution method
Assay type: functional
Method in brief: as §1

Structure (SMILES) | MIC [µM]
Cc1[nH]c(C(=O)Nc2nc3ccc(NC(=O)CCN)cc3s2)c(Cl)c1Cl | 12.5 (≈ 5.15 µg/mL)
Cc1[nH]c(C(=O)Nc2ccc3nc(NC(=O)C(=O)O)sc3c2)c(Cl)c1Cl | > 50
CC(=O)Nc1ccc2nc(NC(=O)c3[nH]c(C)c(Cl)c3Cl)sc2c1 | 3.13 (≈ 1.2 µg/mL)
Cc1[nH]c(C(=O)Nc2nc3ccc(NC(=O)C(=O)O)cc3s2)c(Cl)c1Cl | > 50
O=C(O)C(=O)Nc1ccc2nc(NC(=O)c3cc(Br)c(Br)[nH]3)[nH]c2c1 | > 50
Cc1[nH]c(C(=O)Nc2nc3ccc(NC(=O)c4ccncc4)cc3s2)c(Cl)c1Cl | > 50
Cc1[nH]c(C(=O)Nc2nc3ccc(NC(N)=O)cc3s2)c(Cl)c1Cl | > 50
CC(=O)Nc1nc2ccc(NC(=O)c3[nH]c(C)c(Cl)c3Cl)cc2s1 | > 50

Tested on: Pseudomonas aeruginosa
Assay: Antibacterial activity against Pseudomonas aeruginosa ATCC 27853 assessed as minimum inhibitory concentration required for >=90% inhibition of bacterial growth measured after 24 hrs by broth microdilution method
Assay type: functional
Method in brief: as §1

Structure (SMILES) | MIC [µM]
Cc1[nH]c(C(=O)Nc2nc3ccc(NC(=O)CCN)cc3s2)c(Cl)c1Cl | > 50
Cc1[nH]c(C(=O)Nc2ccc3nc(NC(=O)C(=O)O)sc3c2)c(Cl)c1Cl | > 50
CC(=O)Nc1ccc2nc(NC(=O)c3[nH]c(C)c(Cl)c3Cl)sc2c1 | > 50
Cc1[nH]c(C(=O)Nc2nc3ccc(NC(=O)C(=O)O)cc3s2)c(Cl)c1Cl | > 50
O=C(O)C(=O)Nc1ccc2nc(NC(=O)c3cc(Br)c(Br)[nH]3)[nH]c2c1 | > 50
Cc1[nH]c(C(=O)Nc2nc3ccc(NC(=O)c4ccncc4)cc3s2)c(Cl)c1Cl | > 50
Cc1[nH]c(C(=O)Nc2nc3ccc(NC(N)=O)cc3s2)c(Cl)c1Cl | > 50
CC(=O)Nc1nc2ccc(NC(=O)c3[nH]c(C)c(Cl)c3Cl)cc2s1 | > 50

Tested on: Escherichia coli
Assay: Inhibition of Escherichia coli DNA topoisomerase 4 assessed as enzyme residual activity at 10 uM using supercoiled pNO1 plasmid DNA as substrate incubated for 30 mins by fluorescence assay relative to control

Structure (SMILES) | Activity [%]
Cc1[nH]c(C(=O)Nc2nc3ccc(NC(=O)c4ccncc4)cc3s2)c(Cl)c1Cl | 100
CC(=O)Nc1nc2ccc(NC(=O)c3[nH]c(C)c(Cl)c3Cl)cc2s1 | 100

Molecular target: Topoisomerase IV (Staphylococcus aureus, UniProt P0C1S7+P0C1U9)
Sequence (P0C1U9 whole entry): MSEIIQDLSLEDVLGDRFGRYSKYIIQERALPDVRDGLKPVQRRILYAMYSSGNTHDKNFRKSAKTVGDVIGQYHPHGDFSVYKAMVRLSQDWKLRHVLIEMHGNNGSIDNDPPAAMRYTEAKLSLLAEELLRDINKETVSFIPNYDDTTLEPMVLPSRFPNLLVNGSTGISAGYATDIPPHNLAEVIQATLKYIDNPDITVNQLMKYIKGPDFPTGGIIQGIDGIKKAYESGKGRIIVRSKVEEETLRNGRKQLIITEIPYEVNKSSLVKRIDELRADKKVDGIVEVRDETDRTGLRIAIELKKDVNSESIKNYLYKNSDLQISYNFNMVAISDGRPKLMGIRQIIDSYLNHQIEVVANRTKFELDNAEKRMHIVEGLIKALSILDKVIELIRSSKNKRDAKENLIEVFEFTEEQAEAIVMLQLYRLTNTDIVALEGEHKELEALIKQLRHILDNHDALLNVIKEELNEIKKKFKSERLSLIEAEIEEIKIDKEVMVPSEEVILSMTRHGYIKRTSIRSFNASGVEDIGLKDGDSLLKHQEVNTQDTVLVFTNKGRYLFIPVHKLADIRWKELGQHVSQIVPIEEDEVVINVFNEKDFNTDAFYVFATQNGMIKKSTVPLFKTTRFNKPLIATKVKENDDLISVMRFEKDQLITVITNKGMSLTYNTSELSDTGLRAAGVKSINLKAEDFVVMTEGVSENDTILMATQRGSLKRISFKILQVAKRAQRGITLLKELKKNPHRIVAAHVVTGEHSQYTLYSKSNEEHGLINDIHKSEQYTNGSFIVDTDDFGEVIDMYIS
Sequence (P0C1S7 whole entry): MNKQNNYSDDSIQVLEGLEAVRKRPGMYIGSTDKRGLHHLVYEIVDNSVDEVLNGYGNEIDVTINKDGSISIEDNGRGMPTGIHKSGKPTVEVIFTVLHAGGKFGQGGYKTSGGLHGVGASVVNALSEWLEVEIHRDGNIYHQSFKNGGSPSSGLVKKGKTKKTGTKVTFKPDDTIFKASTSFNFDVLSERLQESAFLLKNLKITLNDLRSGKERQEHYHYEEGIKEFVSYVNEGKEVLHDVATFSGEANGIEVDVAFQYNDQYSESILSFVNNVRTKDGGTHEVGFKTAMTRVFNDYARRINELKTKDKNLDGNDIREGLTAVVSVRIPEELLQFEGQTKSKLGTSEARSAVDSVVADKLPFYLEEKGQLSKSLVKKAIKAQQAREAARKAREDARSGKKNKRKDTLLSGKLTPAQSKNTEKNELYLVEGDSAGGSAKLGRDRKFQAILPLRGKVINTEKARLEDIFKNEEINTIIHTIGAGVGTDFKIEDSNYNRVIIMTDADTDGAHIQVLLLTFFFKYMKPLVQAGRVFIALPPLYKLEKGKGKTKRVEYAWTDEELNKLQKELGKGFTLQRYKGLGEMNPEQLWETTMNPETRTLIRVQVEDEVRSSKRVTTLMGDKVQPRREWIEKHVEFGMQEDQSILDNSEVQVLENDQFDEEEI
Assay: Inhibition of Staphylococcus aureus DNA topoisomerase 4 using supercoiled pNO1 plasmid DNA as substrate incubated for 30 mins by fluorescence assay
Assay type: protein-complex assay

Structure (SMILES) | IC50 [nM]
Cc1[nH]c(C(=O)Nc2nc3ccc(NC(=O)CCN)cc3s2)c(Cl)c1Cl | 290
Cc1[nH]c(C(=O)Nc2ccc3nc(NC(=O)C(=O)O)sc3c2)c(Cl)c1Cl | 910
O=C(O)C(=O)Nc1ccc2nc(NC(=O)c3cc(Br)c(Br)[nH]3)sc2c1 | 10000
CC(=O)Nc1ccc2nc(NC(=O)c3[nH]c(C)c(Cl)c3Cl)sc2c1 | 1600
Cc1[nH]c(C(=O)Nc2nc3ccc(NC(=O)C(=O)O)cc3s2)c(Cl)c1Cl | 290
O=C(O)C(=O)Nc1ccc2nc(NC(=O)c3cc(Br)c(Br)[nH]3)[nH]c2c1 | 31000
Cc1[nH]c(C(=O)Nc2nc3ccc(NC(N)=O)cc3s2)c(Cl)c1Cl | 5800

Molecular target: DNA gyrase (Staphylococcus aureus, UniProt P0A0K8+P20831)
Sequence (P0A0K8 whole entry): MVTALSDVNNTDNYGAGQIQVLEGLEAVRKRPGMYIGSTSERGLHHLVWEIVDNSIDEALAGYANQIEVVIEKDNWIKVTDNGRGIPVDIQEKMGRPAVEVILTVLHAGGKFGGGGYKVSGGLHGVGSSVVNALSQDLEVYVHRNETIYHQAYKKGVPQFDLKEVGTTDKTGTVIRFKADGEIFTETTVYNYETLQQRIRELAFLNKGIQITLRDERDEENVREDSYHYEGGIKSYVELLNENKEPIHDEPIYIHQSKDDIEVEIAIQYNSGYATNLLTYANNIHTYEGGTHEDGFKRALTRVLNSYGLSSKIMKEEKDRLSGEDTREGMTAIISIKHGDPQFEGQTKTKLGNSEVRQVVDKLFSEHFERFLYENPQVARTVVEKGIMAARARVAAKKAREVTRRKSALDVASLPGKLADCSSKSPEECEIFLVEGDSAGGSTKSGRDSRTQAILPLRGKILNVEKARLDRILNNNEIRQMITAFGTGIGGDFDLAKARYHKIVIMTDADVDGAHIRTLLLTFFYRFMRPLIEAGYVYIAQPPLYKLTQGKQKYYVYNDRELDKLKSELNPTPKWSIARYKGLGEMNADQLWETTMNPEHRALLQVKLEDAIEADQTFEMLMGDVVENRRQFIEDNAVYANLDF
Sequence (P20831 whole entry): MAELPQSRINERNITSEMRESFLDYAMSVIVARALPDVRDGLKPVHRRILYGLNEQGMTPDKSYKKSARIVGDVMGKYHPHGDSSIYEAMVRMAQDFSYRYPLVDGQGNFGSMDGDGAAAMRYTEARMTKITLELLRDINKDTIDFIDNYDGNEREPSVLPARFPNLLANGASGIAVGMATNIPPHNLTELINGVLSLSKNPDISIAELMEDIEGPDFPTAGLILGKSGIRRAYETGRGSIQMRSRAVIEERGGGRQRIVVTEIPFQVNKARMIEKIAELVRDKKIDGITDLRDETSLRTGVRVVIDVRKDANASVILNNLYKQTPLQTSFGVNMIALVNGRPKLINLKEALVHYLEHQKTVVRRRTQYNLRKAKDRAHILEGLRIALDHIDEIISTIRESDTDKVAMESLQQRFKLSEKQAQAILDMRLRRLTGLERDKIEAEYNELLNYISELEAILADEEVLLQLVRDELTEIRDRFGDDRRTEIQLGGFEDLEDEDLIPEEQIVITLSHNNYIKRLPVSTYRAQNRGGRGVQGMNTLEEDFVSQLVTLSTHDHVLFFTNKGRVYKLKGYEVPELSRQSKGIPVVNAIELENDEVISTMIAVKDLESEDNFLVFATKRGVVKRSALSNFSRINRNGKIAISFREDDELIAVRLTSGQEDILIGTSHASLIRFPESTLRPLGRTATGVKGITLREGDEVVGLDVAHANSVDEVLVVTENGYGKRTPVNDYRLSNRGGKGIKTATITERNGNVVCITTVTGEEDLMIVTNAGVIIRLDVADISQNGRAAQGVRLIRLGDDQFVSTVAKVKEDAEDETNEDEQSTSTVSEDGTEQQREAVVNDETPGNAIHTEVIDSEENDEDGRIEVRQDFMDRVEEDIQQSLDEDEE
Assay: Inhibition of Staphylococcus aureus DNA gyrase using relaxed pNO1 plasmid DNA as substrate incubated for 30 mins by fluorescence assay
Assay type: protein-complex assay

Structure (SMILES) | IC50 [nM]
Cc1[nH]c(C(=O)Nc2nc3ccc(NC(=O)CCN)cc3s2)c(Cl)c1Cl | 1500
Cc1[nH]c(C(=O)Nc2ccc3nc(NC(=O)C(=O)O)sc3c2)c(Cl)c1Cl | 250
CC(=O)Nc1ccc2nc(NC(=O)c3[nH]c(C)c(Cl)c3Cl)sc2c1 | 400
O=C(O)C(=O)Nc1ccc2nc(NC(=O)c3cc(Br)c(Br)[nH]3)[nH]c2c1 | 80000
Cc1[nH]c(C(=O)Nc2nc3ccc(NC(N)=O)cc3s2)c(Cl)c1Cl | 1300
CC(=O)Nc1nc2ccc(NC(=O)c3[nH]c(C)c(Cl)c3Cl)cc2s1 | 35400

Molecular target: DNA gyrase (Staphylococcus aureus) (UniProt P0A0K8+P20831)
Sequence (P0A0K8 2-644 limits assumed): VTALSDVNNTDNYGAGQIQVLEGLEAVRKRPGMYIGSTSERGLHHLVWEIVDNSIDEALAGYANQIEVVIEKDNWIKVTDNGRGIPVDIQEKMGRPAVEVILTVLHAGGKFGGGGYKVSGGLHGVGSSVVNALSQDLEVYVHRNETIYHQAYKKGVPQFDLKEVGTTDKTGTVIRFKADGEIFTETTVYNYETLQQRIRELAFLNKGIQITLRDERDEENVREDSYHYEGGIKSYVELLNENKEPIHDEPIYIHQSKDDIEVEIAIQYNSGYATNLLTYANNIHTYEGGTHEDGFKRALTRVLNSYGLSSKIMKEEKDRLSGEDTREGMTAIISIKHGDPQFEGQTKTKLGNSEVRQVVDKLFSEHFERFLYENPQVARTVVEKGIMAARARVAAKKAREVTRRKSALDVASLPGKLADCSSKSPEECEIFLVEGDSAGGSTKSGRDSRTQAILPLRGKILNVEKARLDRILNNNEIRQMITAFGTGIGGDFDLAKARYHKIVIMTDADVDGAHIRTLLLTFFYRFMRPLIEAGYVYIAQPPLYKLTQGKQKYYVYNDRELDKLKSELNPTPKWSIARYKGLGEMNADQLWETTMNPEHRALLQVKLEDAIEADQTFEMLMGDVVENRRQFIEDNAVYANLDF
Sequence (P20831 whole entry partner): as the sequence (P20831 whole entry) above
Assay: Inhibition of Staphylococcus aureus DNA gyrase assessed as enzyme residual activity at 10 uM using relaxed pNO1 plasmid DNA as substrate incubated for 30 mins by fluorescence assay relative to control
Assay type: protein-complex assay

Structure (SMILES) | Activity [%]
Cc1[nH]c(C(=O)Nc2nc3ccc(NC(=O)c4ccncc4)cc3s2)c(Cl)c1Cl | 100
